Laboratory results taken from ChEMBL document CHEMBL3817728, “Synthesis, Evaluation, and Mechanism Study of Novel Indole-Chalcone Derivatives Exerting Effective Antitumor Activity Through Microtubule Destabilization in Vitro and in Vivo” (J Med Chem, 2016).
Calls of active or inactive are those of the source. No cut-off for these calls is given here.

Legend:
A549 [1] = assay: Induction of apoptosis in human A549 cells assessed as necrotic cells at 10 nM after 24 hrs by annexin V-FITC/propidium iodide staining-based flow cytometric method (reference value: 0.03%); format: functional
A549 [2] = assay: Disruption of microtubule network in human A549 cells assessed as multipolarization of spindle at 10 nM after 24 hrs by Hoechst 33342 staining-based laser scanning confocal microscopic analysis; format: cell-based
Method in brief: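 A549 cells plated in confocal dishes and incubated with compound for 24 h. Cells were then fixed and stained, and microtubule and spindle organization was imaged by laser confocal microscopy. Experiments done five times; representative results shown.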

BJ = assay: Cytotoxicity against human BJ cells assessed as growth inhibition after 48 hrs by MTT assay; format: cell-based
Method in brief: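 Non-tumorigenic cells given 48 h compound exposure, and viability read by MTT. IC50 is mean ± SE from dose-response curves of at least three independent experiments. HUVECs were kept quiescent in endothelial cell medium with 0.5% fetal calf serum and no growth factor.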

[3] = Selectivity ratio of IC50 for human MCF10A cells to IC50 for human A549 cells; format: ADME, cell-based; details: MCF10A cells versus A549 cells, read-out: Ratio IC50
Method in brief: (§1)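 Selectivity ratio = IC50 in normal cells / IC50 in A549; IC50 values mean ± SE from dose-response curves of at least three independent experiments. HUVECs kept quiescent in endothelial cell medium with 0.5% fetal calf serum, no growth factor.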

[4] = Selectivity ratio of IC50 for HLF to IC50 for human A549 cells; format: ADME, cell-based; details: HLF versus A549 cells, read-out: Ratio IC50; method in brief: as §1
A549 [5] = assay: Disruption of mitochondrial membrane potential in human A549 cells assessed as green fluorescence intensity at 3 nM after 24 hrs by JC1 staining-based flow cytometric method (reference value: 0.02%); format: functional
A549 [6] = assay: Induction of apoptosis in human A549 cells assessed as necrotic cells at 1 nM after 48 hrs by annexin V-FITC/propidium iodide staining-based flow cytometric method (reference value: 0.01%); format: functional
A549 [7] = assay: Induction of apoptosis in human A549 cells assessed as early apoptotic cells at 1 nM after 48 hrs by annexin V-FITC/propidium iodide staining-based flow cytometric method (reference value: 1.95%); format: functional
A549 [8] = assay: Induction of apoptosis in human A549 cells assessed as viable cells at 3 nM after 48 hrs by annexin V-FITC/propidium iodide staining-based flow cytometric method (reference value: 98.1%); format: functional; details: A549, 48 h, read-out: Activity
Method in brief: (§2)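 A549 cells exposed 24 h or 48 h at indicated concentrations, then trypsinized, harvested and stained with Annexin V-FITC and PI; flow cytometry quadrants scored as necrotic (upper left), late apoptotic (upper right), live (bottom left) and early apoptotic (bottom right). Five independent experiments, representative shown.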

A549 [9] = assay: Induction of apoptosis in human A549 cells assessed as viable cells at 10 nM after 48 hrs by annexin V-FITC/propidium iodide staining-based flow cytometric method (reference value: 98.1%); format: functional; details: A549, 48 h, read-out: Activity; method in brief: as §2

## COc1ccc2c(/C=C(\C)C(=O)c3cc(OC)c(OC)c(OC)c3)c[nH]c2c1
A549 [1]
  Activity: 2.94%
A549 [2]
  Activity: Active
BJ
  IC50: 8.92 µM
[3]
  selectivity ratio: 891
[4]
  selectivity ratio: 1890
A549 [5]
  Activity: 43.8%
A549 [6]
  Activity: 1.52%
A549 [7]
  Activity: 18.9%
A549 [8]
  viability at 0.003 µM: 33.9%
A549 [9]
  viability at 0.01 µM: 15.6%
